# Data published in PubChem BioAssay AID623974 (Vanderbilt High Throughput Screening Facility, 2012).
# Active and inactive are the calls of the source. The rule behind the calls is not given here.
# Target: G protein-activated inward rectifier potassium channel 2 (Homo sapiens) + G protein-activated inward rectifier potassium channel 3 (Homo sapiens) (UniProt P48051+Q92806)
# Experiment: GIRK2/3 channel activators by patch clamp, confirmation, GIRK activator project, HEK-293 hGIRK2/3, whole-cell voltage clamp, Ba2+-sensitive current (AID 623974)
# Details: HEK-293 hGIRK2/3, whole-cell voltage clamp current; series mostly up to 11 µM
# Procedure, shortened: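 System: stable hGIRK2/3 HEK-293 cells. Dosing: compound concentration series fitted by four-parameter logistic curve. Schedule: patch recordings 24–72 h after cell plating. Signal: whole-cell patch clamp, -70 mV holding, barium subtraction.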
# G protein-activated inward rectifier potassium channel 2 (Homo sapiens) + G protein-activated inward rectifier potassium channel 3 (Homo sapiens), sequence (P48051 whole entry, looked up): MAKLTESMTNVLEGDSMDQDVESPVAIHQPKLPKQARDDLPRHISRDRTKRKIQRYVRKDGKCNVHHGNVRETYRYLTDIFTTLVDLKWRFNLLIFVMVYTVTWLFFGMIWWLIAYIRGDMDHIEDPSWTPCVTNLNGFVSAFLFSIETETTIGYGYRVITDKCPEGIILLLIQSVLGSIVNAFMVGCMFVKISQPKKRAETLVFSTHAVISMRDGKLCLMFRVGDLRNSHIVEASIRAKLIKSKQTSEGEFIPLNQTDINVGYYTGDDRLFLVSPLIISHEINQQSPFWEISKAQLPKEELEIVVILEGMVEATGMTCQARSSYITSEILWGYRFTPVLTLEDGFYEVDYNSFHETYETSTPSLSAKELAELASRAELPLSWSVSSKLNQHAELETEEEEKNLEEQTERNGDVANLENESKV
# G protein-activated inward rectifier potassium channel 2 (Homo sapiens) + G protein-activated inward rectifier potassium channel 3 (Homo sapiens), sequence (Q92806 whole entry, looked up): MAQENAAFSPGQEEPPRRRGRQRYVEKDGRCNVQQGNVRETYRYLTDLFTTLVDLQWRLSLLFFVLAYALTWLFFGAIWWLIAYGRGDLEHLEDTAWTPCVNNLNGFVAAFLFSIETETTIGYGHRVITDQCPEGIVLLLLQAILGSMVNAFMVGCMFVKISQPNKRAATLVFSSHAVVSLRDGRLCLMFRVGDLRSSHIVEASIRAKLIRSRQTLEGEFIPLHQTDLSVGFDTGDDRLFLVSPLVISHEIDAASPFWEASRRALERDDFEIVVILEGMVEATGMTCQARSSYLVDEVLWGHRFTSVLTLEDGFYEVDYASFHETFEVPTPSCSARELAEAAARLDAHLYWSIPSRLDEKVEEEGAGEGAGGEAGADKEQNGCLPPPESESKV
smiles,measurement,value
Cc1cc(NC(=O)Nc2ccc(F)c(F)c2)n(-c2ccccc2)n1,outcome,inactive
